These results are taken from ChEMBL document CHEMBL4145508 (Eur J Med Chem, 2018).

Calls of active or inactive are those of the source. No cut-off for these calls is given here. Bounds are passed on as bounds.

Data set [1] has as its target T1, Neuraminidase (Influenza A virus, UniProt B4URF0). Set-up: species or system duck/Guangdong/674/2014(H5N6).
The target in data set [2] is T1, Neuraminidase. More on the design: species or system chicken/china/1220/2012(H5N1).
Data set [3] can be described thus: Cytotoxicity against chicken embryo fibroblasts assessed as reduction in cell viability after 2 days by CCK-8 assay. The format is cell-based, Gallus gallus, Fibroblast. In a few lines:
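Chicken embryo fibroblasts grown 24 h at 37 °C, then exposed without virus to compounds dissolved in water and serially diluted 3-fold in DMEM. Incubation was at 37 °C under 5% CO₂, with viability read by CCK-8 at 2 days. CC₅₀, the concentration giving a 50% drop in viability, was fitted from the concentration curve.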
On the technique in general: Formazan colour is commonly taken as a measure of viable cells.

Data set [4] deals with Influenza A virus. Nature of the data set: Antiviral activity against influenza A virus chicken/china/1220/2012(H5N1) infected in chicken embryo fibroblasts assessed as effect on embryo survival at 0.0390625 mmol/L preincubated with virus for 1 hr followed by viral infection measured after […]. The format is functional, organism-based.
In data set [5] the test system is Influenza A virus. The data set is described as follows: Antiviral activity against influenza A virus chicken/china/1220/2012(H5N1) infected in chicken embryo fibroblasts assessed as reduction in viral cytopathic effect preincubated with virus for 1 hr followed by viral infection measured after 2 days by CCK-8 assay. The format is functional, organism-based. In general terms: Cytopathic effects are the visible damage that an infection or toxin causes in cultured cells.

Data set [6] deals with Influenza A virus. Nature of the data set: Antiviral activity against influenza A virus duck/Guangdong/674/2014(H5N6) infected in chicken embryo fibroblasts assessed as effect on embryo survival at 10 mmol/L preincubated with virus for 1 hr followed by viral infection measured after […]. The format is functional, organism-based.
In data set [7] the test system is Influenza A virus. The data set is described as follows: Antiviral activity against influenza A virus duck/Guangdong/674/2014(H5N6) infected in chicken embryo fibroblasts assessed as reduction in viral cytopathic effect preincubated with virus for 1 hr followed by viral infection measured after 2 days by CCK-8 assay. The format is functional, organism-based.
Data set [8] concerns Influenza A virus. The data set is described as follows: Antiviral activity against influenza A virus duck/Guangdong/674/2014(H5N6) infected in chicken embryo fibroblasts assessed as effect on embryo survival at 0.625 mmol/L preincubated with virus for 1 hr followed by viral infection measured after […]. The format is functional, organism-based.
For data set [9], the system named is Influenza A virus. Nature of the data set: Antiviral activity against influenza A virus chicken/china/1220/2012(H5N1) infected in chicken embryo fibroblasts assessed as effect on embryo survival at 0.15625 mmol/L preincubated with virus for 1 hr followed by viral infection measured after […]. The format is functional, organism-based.
Data set [10] has as its system Influenza A virus. The data set is described as follows: Antiviral activity against influenza A virus duck/Guangdong/674/2014(H5N6) infected in chicken embryo fibroblasts assessed as effect on embryo survival at 2.5 mmol/L preincubated with virus for 1 hr followed by viral infection measured after […]. The format is functional, organism-based.
In data set [11] the test system is Influenza A virus. Nature of the data set: Antiviral activity against influenza A virus duck/Guangdong/674/2014(H5N6) infected in chicken embryo fibroblasts assessed as effect on embryo survival at 0.0390625 mmol/L preincubated with virus for 1 hr followed by viral infection measured after […]. The format is functional, organism-based.
Data set [12] has as its system Influenza A virus. Nature of the data set: Antiviral activity against influenza A virus duck/Guangdong/674/2014(H5N6) infected in chicken embryo fibroblasts assessed as effect on embryo survival at 0.15625 mmol/L preincubated with virus for 1 hr followed by viral infection measured after […]. The format is functional, organism-based.
Data set [13] has as its system Influenza A virus. The data set is described as follows: Antiviral activity against influenza A virus chicken/china/1220/2012(H5N1) infected in chicken embryo fibroblasts assessed as effect on embryo survival at 10 mmol/L preincubated with virus for 1 hr followed by viral infection measured after […]. The format is functional, organism-based.
For data set [14], the system named is Influenza A virus. Nature of the data set: Antiviral activity against influenza A virus chicken/china/1220/2012(H5N1) infected in chicken embryo fibroblasts assessed as effect on embryo survival at 2.5 mmol/L preincubated with virus for 1 hr followed by viral infection measured after […]. The format is functional, organism-based.
Data set [15] has as its system Influenza A virus. Nature of the data set: Antiviral activity against influenza A virus chicken/china/1220/2012(H5N1) infected in chicken embryo fibroblasts assessed as effect on embryo survival at 0.625 mmol/L preincubated with virus for 1 hr followed by viral infection measured after […]. The format is functional, organism-based.

T1 sequence (B4URF0 whole entry): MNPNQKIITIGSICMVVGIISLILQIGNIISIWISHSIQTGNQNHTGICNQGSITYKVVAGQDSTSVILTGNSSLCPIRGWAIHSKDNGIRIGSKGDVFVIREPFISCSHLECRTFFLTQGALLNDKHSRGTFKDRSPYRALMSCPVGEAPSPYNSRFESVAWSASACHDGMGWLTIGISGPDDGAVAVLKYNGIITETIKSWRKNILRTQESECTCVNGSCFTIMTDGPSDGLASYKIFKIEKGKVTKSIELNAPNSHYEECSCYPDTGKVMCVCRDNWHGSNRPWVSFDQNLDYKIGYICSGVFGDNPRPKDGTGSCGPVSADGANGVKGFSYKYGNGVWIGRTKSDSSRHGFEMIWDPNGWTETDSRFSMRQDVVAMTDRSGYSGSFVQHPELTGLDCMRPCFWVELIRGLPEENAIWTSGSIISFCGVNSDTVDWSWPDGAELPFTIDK

For `CCC(CC)O[C@@H]1C=C(C(=O)NCc2ccc(-c3ccccc3)cc2)C[C@H](N)[C@H]1NC(C)=O`, the figures for the IC50 on Neuraminidase [1] and at Neuraminidase [2] were 0.99 µM and 0.96 µM, respectively.

For `CCC(CC)O[C@@H]1C=C(C(=O)NCc2cc(F)cc(F)c2)C[C@H](N)[C@H]1NC(C)=O`, the IC50 (commonly the midpoint of a concentration-inhibition curve) against Neuraminidase [1] is 10.4 µM; against Neuraminidase [2], 2.22 µM.

`CCC(CC)O[C@@H]1C=C(C(=O)N[C@@H](C)C(=O)O)C[C@H](N)[C@H]1NC(C)=O`: the IC50 on Neuraminidase [1] stood at 1.28 µM; at Neuraminidase [2], 2.2 µM.

As for `CCC(CC)O[C@@H]1C=C(C(=O)NCc2ccc(C)cc2)C[C@H](N)[C@H]1NC(C)=O`, the half-maximal inhibitory concentration (IC50) at Neuraminidase [1] worked out at 11 µM; on Neuraminidase [2], 2.91 µM.

In the case of `CCC(CC)O[C@@H]1C=C(C(=O)N(C)CCc2cccc(F)c2)C[C@H](N)[C@H]1NC(C)=O`, the values for the IC50 against Neuraminidase [1] and against Neuraminidase [2] were 2.51 µM and 2.65 µM, respectively.

For the compound `CCC(CC)O[C@@H]1C=C(C(=O)NCCc2cccc(F)c2)C[C@H](N)[C@H]1NC(C)=O`, the results for the IC50 on Neuraminidase [1] and against Neuraminidase [2] were 32.5 µM and 15.2 µM, respectively.

With `CCC(CC)O[C@@H]1C=C(C(=O)NCC(=O)O)C[C@H](N)[C@H]1NC(C)=O`, the IC50 at Neuraminidase [1] worked out at 2.16 µM; at Neuraminidase [2] it was 2.53 µM.

With `CCC(CC)O[C@@H]1C=C(C(=O)NCc2ccc(OC)cc2)C[C@H](N)[C@H]1NC(C)=O`, the IC50 on Neuraminidase [1] and against Neuraminidase [2] was over 40 µM throughout.

Take `CCC(CC)O[C@@H]1C=C(C(=O)Nc2ccc(N3CCOCC3=O)cc2)C[C@H](N)[C@H]1NC(C)=O`: the IC50 on Neuraminidase [1] came out at 2.27 µM; against Neuraminidase [2], 1.46 µM.

As for `CCC(CC)O[C@@H]1C=C(C(=O)Nc2ccc(F)cc2)C[C@H](N)[C@H]1NC(C)=O`, the IC50 on Neuraminidase [1] was determined as 16.3 µM; on Neuraminidase [2], 11.7 µM.

On to `CCC(CC)O[C@@H]1C=C(C(=O)NCc2ccc(-c3cccs3)cc2)C[C@H](N)[C@H]1NC(C)=O`, for which the IC50 against Neuraminidase [1] was 10.9 µM; on Neuraminidase [2], 7.75 µM.

`CCC(CC)O[C@@H]1C=C(C(=O)NCc2ccccc2F)C[C@H](N)[C@H]1NC(C)=O`: the IC50 at Neuraminidase [1] was 14.7 µM; against Neuraminidase [2], 6.26 µM.

On to `CCC(CC)O[C@@H]1C=C(C(=O)NCCN2CCOCC2)C[C@H](N)[C@H]1NC(C)=O`, for which the results for the IC50 against Neuraminidase [1] and on Neuraminidase [2] were 12.1 µM and 4.24 µM, respectively.

With `CCC(CC)O[C@@H]1C=C(C(=O)N[C@H](C)C(=O)O)C[C@H](N)[C@H]1NC(C)=O`, the IC50 against Neuraminidase [1] turned out to be 1.07 µM; against Neuraminidase [2], 1.35 µM.

Take `CCC(CC)O[C@@H]1C=C(C(=O)O)C[C@H](N)[C@H]1NC(C)=O` [OSELTAMIVIR CARBOXYLATE]: in data set [3], the CC50 (usually the concentration at which the toxic effect on the cells reaches its halfway point) at 48 h is over 1000 µM. In addition, the outcome with Influenza A virus [4], with Influenza A virus [6], in the data set on Influenza A virus [8], in the data set on Influenza A virus [9], in the data set on Influenza A virus [10] and in the data set on Influenza A virus [11] was inactive. In the data set with Influenza A virus [12], the result was inactive. Further, the EC50 (as a rule, the concentration that produces a half-maximal response) in the data set with Influenza A virus [5] came out at 1.35 µM; in the data set with Influenza A virus [7], 0.73 µM.

`CCC(CC)O[C@@H]1C=C(C(=O)N[C@@H](C(=O)O)C(C)C)C[C@H](N)[C@H]1NC(C)=O`: the result with Influenza A virus [13] and with Influenza A virus [6] was Active. In [3], the CC50 at 48 h is over 1000 µM. The outcome with Influenza A virus [4], in the data set on Influenza A virus [14], in the data set on Influenza A virus [15], in the data set with Influenza A virus [8], with Influenza A virus [9] and in the data set on Influenza A virus [10] was inactive. For the same compound, the result with Influenza A virus [11] and in the data set with Influenza A virus [12] was inactive. For the same compound, the EC50 in the data set on Influenza A virus [5] was 4.26 µM; in the data set on Influenza A virus [7] it was 1.31 µM. In addition, the values for the IC50 against Neuraminidase [1] and on Neuraminidase [2] were 0.0967 µM and 0.0883 µM, respectively.

On to `CCC(CC)O[C@@H]1C=C(C(=O)NCCc2ccccc2F)C[C@H](N)[C@H]1NC(C)=O`, for which the IC50 is 5.12 µM at Neuraminidase [1] and 3.17 µM against Neuraminidase [2].

On to `CCC(CC)O[C@@H]1C=C(C(=O)NCc2ccc(-c3ccsc3)cc2)C[C@H](N)[C@H]1NC(C)=O`, for which the figures for the IC50 against Neuraminidase [1] and against Neuraminidase [2] were over 40 µM and 29.8 µM, respectively.

Turning to `CCC(CC)O[C@@H]1C=C(C(=O)NCc2ccc(F)cc2Cl)C[C@H](N)[C@H]1NC(C)=O`, the IC50 against Neuraminidase [1] turned out to be 19.4 µM; at Neuraminidase [2], 3.91 µM.

In the case of `CCC(CC)O[C@@H]1C=C(C(=O)NCc2ccc(C(F)(F)F)cc2)C[C@H](N)[C@H]1NC(C)=O`, the IC50 against Neuraminidase [1] was 8.78 µM; against Neuraminidase [2], 10.9 µM.

As to `C=CCNC(=O)C1=C[C@@H](OC(CC)CC)[C@H](NC(C)=O)[C@@H](N)C1`, the IC50 was determined as 0.41 µM on Neuraminidase [1] and 5.03 µM against Neuraminidase [2].

For `CCC(CC)O[C@@H]1C=C(C(=O)NCc2cccc(F)c2)C[C@H](N)[C@H]1NC(C)=O`, the IC50 at Neuraminidase [1] was found to be 11.4 µM; at Neuraminidase [2], 5.09 µM.

In the case of `CCC(CC)O[C@@H]1C=C(C(=O)NCc2ccccc2)C[C@H](N)[C@H]1NC(C)=O`, the IC50 on Neuraminidase [1] was determined as 19.9 µM; against Neuraminidase [2] it was 9.87 µM.

`CCC(CC)O[C@@H]1C=C(C(=O)NCc2cccc(Cl)c2)C[C@H](N)[C@H]1NC(C)=O`: the values for the IC50 on Neuraminidase [1] and against Neuraminidase [2] were 7.86 µM and 3.02 µM, respectively.

For `CCC(CC)O[C@@H]1C=C(C(=O)N[C@H](C(=O)O)C(C)C)C[C@H](N)[C@H]1NC(C)=O` [listing 1 of 2 here], the IC50 at Neuraminidase [1] was determined as 0.248 µM; against Neuraminidase [2], 0.135 µM.

For `CCC(CC)O[C@@H]1C=C(C(=O)NCc2ccc(Br)cc2)C[C@H](N)[C@H]1NC(C)=O`, the IC50 against Neuraminidase [1] amounted to 6.01 µM; at Neuraminidase [2], 2.07 µM.

As for `CCC(CC)O[C@@H]1C=C(C(=O)NCc2ccc(F)cc2)C[C@H](N)[C@H]1NC(C)=O`, the IC50 against Neuraminidase [1] amounted to 2.78 µM; against Neuraminidase [2] it was 0.94 µM.

Take `CCC(CC)O[C@@H]1C=C(C(=O)N[C@H](C(=O)O)C(C)C)C[C@H](N)[C@H]1NC(C)=O` [listing 2 of 2 here]: the IC50 came to 0.304 µM at Neuraminidase [1] and 0.342 µM at Neuraminidase [2].
